A selection: hits, their analogues and other compounds. The true share with any hit is near 2.5%.
NPY-Y1 antag: blocks the human neuropeptide Y Y1 receptor. P25929. HEK293-CNG Y1 cells, membrane potential fluorescence; NPY at EC95, then isoproterenol. inhibition, % at 3.6 µM. 200,000 tested, 1% active;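 active = inhibition above the campaign mean inhibition of all tested compounds plus 3 SD, cut at about 20% in these data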
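Material: HEK293 Y1/CNG channel cell line; also added: NPY (25 nM), isoproterenol (1 µM), Ro 20-1724 (25 µM); doses: one concentration, 3.6 µM, in 0.4% DMSO; schedule: compound incubation 1 h at room temperature, readout 45 min post-stimulation; technique: membrane potential fluorescence; measure: fluorescence ratio normalized to % inhibition between controls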
Ins promoter up: MIN6 insulin promoter up-regulation; z-score at 5 µM; MIN6 insulin promoter-GFP reporter, high-content imaging; hits give high values; 190,000 tested, 0.3% active;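 active = z-score above 3 at 5 µM with at least 500 cells counted in the well; inconclusive = wells under 500 cells, flagged as cytotoxic or low count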
NPY-Y1 PAM-ag: human NPY-Y1 potentiation or agonism, primary screen. 220,000 tested, 0.37% active. P25929. NPY-Y1 expressing cells, potentiator/agonist activation. activation, % at 3.6 µM; in the data active = activation above about 33%, passing the limit was not always enough;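 also: cells stimulated with NPY at EC10 then isoproterenol at EC100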
NPY-Y2 PAM-ag: potentiates or activates human NPY-Y2 receptor | P49146 | cells expressing NPY-Y2, potentiator/agonist read-out | activation, % at 3.6 µM | 220,000 tested, 0.45% active | AID 1359; in the data active = activation above about 27%;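 also: cells stimulated with NPY near EC25 plus isoproterenol at EC100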
Target sequence (P49146 whole entry, looked up): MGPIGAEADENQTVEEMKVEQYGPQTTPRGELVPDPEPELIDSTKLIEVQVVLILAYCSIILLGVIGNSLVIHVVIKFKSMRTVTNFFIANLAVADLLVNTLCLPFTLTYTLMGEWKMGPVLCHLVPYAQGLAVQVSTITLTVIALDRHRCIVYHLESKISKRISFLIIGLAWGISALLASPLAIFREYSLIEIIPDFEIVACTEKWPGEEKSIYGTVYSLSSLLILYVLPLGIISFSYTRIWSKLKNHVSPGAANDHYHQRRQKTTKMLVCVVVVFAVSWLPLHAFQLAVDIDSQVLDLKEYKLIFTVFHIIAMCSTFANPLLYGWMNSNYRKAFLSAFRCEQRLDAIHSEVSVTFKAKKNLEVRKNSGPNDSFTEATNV
INS promoter inh: TRM-6 insulin promoter activity inhibition; inhibition, % at 2 µM; 130,000 tested, 0.9% active; AID 1273; TRM-6 cells, insulin promoter-eGFP reporter, imaging; reporter expression induced with tamoxifen;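 active = inhibition above the mean plus 3 SD, with well images judged a real hit on visual review, cut at about 60% in these data, passing the limit was not always enough; inconclusive = inhibition over the cutoff but images rejected on review; inactive = inhibition not above the cutoff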
NPY Y2 blocker: antagonists of human neuropeptide Y receptor Y2; P49146; inhibition, % at 2.7 µM; AID 793; NPY-Y2 expressing cells, antagonist mode; 140,000 tested, 0.99% active; in the data active = inhibition above about 17%
A number is an active result; – = inactive; ? = inconclusive; · = no result given.

SMILES | NPY-Y1 antag | Ins promoter up | NPY-Y1 PAM-ag | NPY-Y2 PAM-ag | INS promoter inh | NPY Y2 blocker
CC1(C)CN(O)CCN1O | – | – | – | – | · | –
COc1cc(OC)cc(C(=O)Nc2cccc(C(C)=O)c2)c1 | – | 3.5 | – | – | – | –
CCOC(=O)/C(C#N)=C(C)/C=C1\Sc2ccccc2N1CC | – | – | – | – | – | –
COc1ccc(NS(=O)(=O)c2cccc(C(=O)NNC(=O)c3cc(C)oc3C)c2)cc1 | – | – | – | – | – | –
O=C(COc1ccc(Cl)cc1)NCc1nnc(SCC(=O)Nc2ccccc2)o1 | – | – | – | – | – | –
COc1ccc(OC)c(CN2CCCC(C(=O)c3ccccc3SC)C2)c1 (configuration not stated) | – | – | – | – | · | ·
CCCCc1ccc(-n2c(Cc3cccs3)n[nH]c2=S)cc1 | – | – | – | – | · | ·
Cc1ccc(N=C(NO)c2nonc2N)c(C)c1 | – | – | – | – | – | –
Cc1ccc(S(=O)(=O)N/N=C/c2cc(Br)ccc2O)cc1 | · | – | – | – | · | ·
CCOC(=O)C1=NN(C(C)=O)C2(CC(=O)N(c3cccc(C)c3)C2=O)C1 (configuration not stated) | – | – | – | – | · | –
CCCN(CCC)CCCn1c(=O)[nH]c2ccccc21 | – | – | – | – | · | ·
O=C(Nc1ccc2c(c1)OCO2)c1cc(-c2cccnc2)nc2ccccc12 | – | – | – | – | · | ·
COc1cccc(NC(=O)c2cc([N+](=O)[O-])ccc2NCc2cccnc2)c1 | – | – | – | – | – | –
Cc1ccc2c(Cl)c(C)c(N3CCCCC3)nc2n1 | – | – | – | – | 83 | –
O=[N+]([O-])c1ccc(N2CCN(c3ccc(Cl)nn3)CC2)cc1NC1CC1 | – | · | – | – | – | –
CCCCCCN=CC1=C(O)C(C(=O)OC)C(C)(C)CC1=O (configuration not stated) | – | – | – | – | 93.1 | –
Cc1cccc2sc(NNC(=O)c3ccc(S(=O)(=O)N4CCCC(C)C4)cc3)nc12 (configuration not stated) | – | – | – | – | 65.0 | –
Cc1ccc2nc(N3CCN(Cc4nnnn4C4CCCC4)CC3)c(C#N)cc2c1 | – | · | – | – | 100 | –
CCc1ccc2[nH]c(=O)c(CN(Cc3ccccc3OC)Cc3nnnn3Cc3ccco3)cc2c1 | – | – | – | – | – | 18.7
CC(CCc1ccccc1)NC(=O)COC(=O)c1ccc(S(C)(=O)=O)c([N+](=O)[O-])c1 (configuration not stated) | – | – | 66.4 | 52.2 | – | ·
O=C(Nc1ccc2c(c1)OCO2)OCc1ccccc1 | – | – | – | – | 100.0 | –
Clc1ccc(-c2nc(N3CCCCC3)nc3ccccc23)cc1 | – | – | – | – | – | –
Cc1nc(CN(C)C(=O)c2cc(COc3ccc4ncccc4c3)on2)cs1 | – | – | – | – | · | ·
COc1cccc(CNCCc2c[nH]c3ccccc23)c1OCc1ccccc1 | 50.5 | – | – | – | · | 24.1
Cc1ccc(C(=O)CSc2ncn[nH]2)cc1 | – | – | – | – | – | –
SMILES | NPY-Y1 antag | Ins promoter up | NPY-Y1 PAM-ag | NPY-Y2 PAM-ag | INS promoter inh | NPY Y2 blocker
O=C(COc1ccc(Cl)cc1)NCCSCc1ccccc1Cl | – | – | – | – | – | –
N#C/C(=C\c1ccc(-c2ccc(S(=O)(=O)N3CCOCC3)cc2)o1)C(=O)NC1CC1 | – | – | – | – | 61.5 | –
CC(C)Cc1nc2oc3c(N4CCN(CCO)CC4)ncnc3c2c2c1CCCC2 | – | – | – | – | · | 17.1
COc1ccc(/C=N/Nc2nc(N3CCCC3)nc(N3CCCC3)n2)cc1 | – | – | – | – | – | –
CC(=O)c1sc(NC(=O)C2(F)C(F)(F)C(F)(F)C(F)(F)C(F)(F)C2(F)F)nc1C | – | – | 56.0 | 53.8 | · | –
COCc1[nH]nc2c1C(c1cccc(OC)c1)C(C#N)=C(N)O2 (configuration not stated) | – | · | – | – | · | –
COc1ccc(/C=C2\SC(=S)N(CC3CCCO3)C2=O)cc1 (configuration not stated) | · | – | – | – | · | ·
CCc1noc(C)c1C(=O)N1CC(C)OC(C)C1 (configuration not stated) | – | – | 78 | 96 | · | –
CCCCCn1nc(C(=O)OCC(=O)c2c(N)n(C)c(=O)n(C)c2=O)c2ccccc2c1=O | – | · | – | – | 71.4 | ·
CCOC(=O)c1cc(C(C)C)sc1NC(=O)COC(=O)CCS(=O)(=O)c1ccccc1 | – | – | – | – | 60 | –
COCCCNC(NC(=O)c1ccc(Br)cc1)C(Cl)(Cl)Cl (configuration not stated) | – | – | 59.4 | 65.8 | · | –
COc1cc2c(cc1OC)CN(c1nc(CN3CCCCC3)nc3sc4c(c13)CCCC4)CC2 | 23 | – | – | – | – | 20
Cc1ccc(CNC(=O)C2CCCN(S(=O)(=O)c3c(C)noc3/C=C/N(C)C)C2)cc1 (configuration not stated) | · | – | – | – | · | ·
C/C(=N\NC(=O)c1nn(C)cc1Br)c1cccc(NC(=O)C(C)(C)C)c1 | – | – | 103 | 41 | – | –
[O-]/[N+](=C/c1cccnc1)c1ccc(Br)cc1 | – | – | – | – | · | –
CCN(CC)C(=O)Nc1ccc(C(=O)OC)cc1 | – | · | – | – | 83 | –
O=C(O)c1ccc(S(=O)(=O)Nc2ccc(O)c(Sc3nc4ccccc4s3)c2)cc1 | – | – | – | – | · | ·
COc1cccc(C(=O)NCc2cn3ccsc3n2)c1 | – | – | 72 | 98 | · | –
CC(O)CNCc1ccc(-c2ccccc2)cc1 (configuration not stated) | – | – | – | – | · | –
O=C(NCc1cn2ccsc2n1)c1cccc(C(F)(F)F)c1 | – | – | – | – | · | –
CCCn1c(CN(C)Cc2ccccc2)nc2c1c(=O)n(C)c(=O)n2C | – | – | – | – | – | –
Cc1ccc(C(=O)NCc2ccccc2)c(F)c1F | – | – | – | – | · | ·
O=C(NNc1cccc(Cl)n1)Nc1ccccc1Cl | – | · | – | – | – | –
COC(=O)Nc1ccc(S(=O)(=O)Nc2ccc(O)cc2)cc1 | – | · | – | – | 79 | –
COc1ccc(OCCCNCCc2ccccc2)cc1 | 21.3 | – | – | – | · | ·
SMILES | NPY-Y1 antag | Ins promoter up | NPY-Y1 PAM-ag | NPY-Y2 PAM-ag | INS promoter inh | NPY Y2 blocker
Cc1ccc(N=C2SC(C(=O)Nc3ccc(OC(F)(F)F)cc3)C(N)=C2C(=O)Nc2c(C)cc(C)cc2C)cc1 (configuration not stated) | – | – | – | 37 | · | –
COc1cccc(NC(=S)/C(=C(\[O-])c2ccc(C)c([N+](=O)[O-])c2)[n+]2ccccc2)c1 | – | – | – | – | 77 | –
COc1ccc(CN2C3CCCC2CC(NC(=O)Nc2ccccc2)C3)cc1 (configuration not stated) | – | – | – | – | 81.2 | –
N#Cc1ccc(CSc2nnc(Cc3cccs3)n2Cc2ccco2)cc1 | 23 | · | – | – | – | –
Cc1ccc(S(=O)(=O)N2CCN(c3ccccc3)CC2)cc1C(N)=O | – | – | – | – | – | ·
Cc1ccccc1N=C(NOCc1ccc(Cl)cc1Cl)c1nonc1N | 33.1 | – | – | – | – | 29.6
Cc1ncc(CN2CCN(CCc3ccccc3)C(CCO)C2)s1 (configuration not stated) | – | – | – | – | · | ·
COc1ccc(Cl)cc1C(=O)CSc1nc(N)cc(N)n1 | – | – | – | – | · | –
CCCNC(=S)N1CCC(C(=O)c2ccc3c(c2)OCCO3)CC1 | – | – | – | – | · | ·

Screens as filed in PubChem BioAssay.
